Experimental data as given in ChEMBL document CHEMBL3351593, “Potent nonimmunosuppressive cyclophilin inhibitors with improved pharmaceutical properties and decreased transporter inhibition” (J Med Chem, 2014).

Columns and labels:
[1] = test system: Hepatitis C virus; test: Antiviral activity against HCV subtype 1b in human Huh7.5 cells expressing subgenomic HCV replicons and coexpressing luciferase reporter gene; assay type: functional, cell-based, Hepacivirus hominis; details: genotype 1b, Huh-7
How it was run: (§1)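 Stable Huh7.5 lines carrying genotype 1a or 1b subgenomic replicons with luciferase reporter, made by RNA electroporation and G418 selection. Assay run in phenol red-free DMEM without G418, sixteen half-log compound dilutions, in triplicate. Luciferase signal read after 72 h relative to DMSO controls, giving EC50.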

[2] = target: Peptidyl-prolyl cis-trans isomerase A (Homo sapiens, UniProt P62937); test: Binding affinity to human cyclophilin A by surface plasmon resonance method
[3] = target: T1, Solute carrier organic anion transporter family member 1B1 (Homo sapiens, UniProt Q9Y6L6); test: Inhibition of OATP1B1 (unknown origin) expressed in CHO cells using 8-fluorescein-cAMP substrate by fluorescent photometry; assay type: ADME, cell-based
T1 sequence (Q9Y6L6 whole entry): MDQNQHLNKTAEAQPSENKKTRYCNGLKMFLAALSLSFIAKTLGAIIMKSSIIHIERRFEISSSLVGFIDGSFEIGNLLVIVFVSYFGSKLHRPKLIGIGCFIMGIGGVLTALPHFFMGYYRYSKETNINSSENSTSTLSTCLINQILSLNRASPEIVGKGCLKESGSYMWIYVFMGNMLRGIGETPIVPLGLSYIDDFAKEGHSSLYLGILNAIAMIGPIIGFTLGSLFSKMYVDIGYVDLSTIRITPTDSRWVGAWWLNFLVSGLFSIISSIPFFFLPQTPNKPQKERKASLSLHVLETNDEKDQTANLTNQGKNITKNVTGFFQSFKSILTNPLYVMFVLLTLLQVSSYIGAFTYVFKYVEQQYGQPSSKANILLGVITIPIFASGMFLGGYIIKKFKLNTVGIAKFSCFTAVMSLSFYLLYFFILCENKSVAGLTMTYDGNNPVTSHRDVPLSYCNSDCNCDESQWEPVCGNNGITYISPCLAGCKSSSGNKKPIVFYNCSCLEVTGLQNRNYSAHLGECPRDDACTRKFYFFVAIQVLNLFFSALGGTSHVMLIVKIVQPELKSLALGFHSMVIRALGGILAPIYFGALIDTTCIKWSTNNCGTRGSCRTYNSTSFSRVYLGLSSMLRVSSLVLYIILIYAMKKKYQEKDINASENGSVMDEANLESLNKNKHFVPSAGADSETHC
How it was run: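 CHO-OATP1B1 cells and vector control cells cultured 2 days, then washed and equilibrated 15 min in HBSS + 10 mM HEPES. Exposed 10 min to 2.5 μM 8-fluorescein-cAMP with inhibitor at 0−30 μM (up to 1% DMSO). Cells washed and lysed, uptake measured by fluorescence, and IC50 taken from the concentration-response curve.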

[4] = Cytotoxicity against human MT4 cells by CDCF probe based assay; assay type: cell-based
[5] = target: Peptidyl-prolyl cis-trans isomerase F, mitochondrial (Homo sapiens, UniProt P30405); test: Binding affinity to human cyclophilin F by surface plasmon resonance method
How it was run: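 Surface plasmon resonance with biotinylated cyclophilin protein, single-cycle kinetics. Running buffer 10 mM HEPES pH 7.4, 150 mM NaCl, 0.05% P20, 3% DMSO, with inhibitor present. Compound injected at several concentrations, 1 min contact each at 50 μL/min, then 10 min final dissociation. kon, koff and KD obtained from a 1:1 binding model fit.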

[6] = test system: PBMC; test: Cytotoxicity against PHA-stimulated human PBMC by 5-bromo-2'-deoxyuridine incorporation assay; assay type: cell-based
How it was run: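 Fresh PBMCs from two human donors in X-VIVO 15 medium, stimulated with PHA. Seven concentrations taken from a half-log series. Incubated 60 h at 37 °C, 5% CO2, with BrdU added for the final 12 h. Incorporation read by anti-BrdU ELISA at 450 nm. Percent inhibition against PHA-stimulated untreated cells after background subtraction, four-parameter fit giving IC50.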

[7] = test system: Hepatitis C virus; test: Antiviral activity against HCV subtype 1a in human Huh7.5 cells expressing subgenomic HCV replicons and coexpressing luciferase reporter gene; assay type: functional, cell-based, Hepacivirus hominis; details: Huh-7; how it was run: as §1
[8] = test system: Hepatitis C virus; test: Antiviral activity against HCV subtype 1b in human Huh7.5 cells expressing subgenomic HCV replicons and coexpressing luciferase reporter gene in presence of 40% human serum; assay type: functional, cell-based, Hepacivirus hominis; details: genotype 1b, Huh-7
How it was run: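 Genotype 1b luciferase replicon in Huh7.5 cells with 40% human serum added to the assay medium, in phenol red-free DMEM without G418. Sixteen half-log dilutions in triplicate. Luciferase read after 72 h relative to DMSO-treated cells, giving EC50.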

[9] = target: Peptidyl-prolyl cis-trans isomerase B (Homo sapiens, UniProt P23284); test: Binding affinity to human cyclophilin B by surface plasmon resonance method
How it was run: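 Biotinylated cyclophilin proteins examined by single-cycle kinetics SPR. Running buffer 10 mM HEPES pH 7.4, 150 mM NaCl, 0.05% P20, 3% DMSO, with inhibitor. Each concentration injected for 1 min at 50 μL/min, then 10 min dissociation. kon, koff and KD obtained from a 1:1 binding fit.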

[10] = target: Cytochrome P450 3A4 (Homo sapiens, UniProt P08684); test: Time dependent inhibition of CYP3A4 (unknown origin); assay type: ADME; details: TDE = time-dependent effect
Chain of Cytochrome P450 3A4 (P08684 whole entry): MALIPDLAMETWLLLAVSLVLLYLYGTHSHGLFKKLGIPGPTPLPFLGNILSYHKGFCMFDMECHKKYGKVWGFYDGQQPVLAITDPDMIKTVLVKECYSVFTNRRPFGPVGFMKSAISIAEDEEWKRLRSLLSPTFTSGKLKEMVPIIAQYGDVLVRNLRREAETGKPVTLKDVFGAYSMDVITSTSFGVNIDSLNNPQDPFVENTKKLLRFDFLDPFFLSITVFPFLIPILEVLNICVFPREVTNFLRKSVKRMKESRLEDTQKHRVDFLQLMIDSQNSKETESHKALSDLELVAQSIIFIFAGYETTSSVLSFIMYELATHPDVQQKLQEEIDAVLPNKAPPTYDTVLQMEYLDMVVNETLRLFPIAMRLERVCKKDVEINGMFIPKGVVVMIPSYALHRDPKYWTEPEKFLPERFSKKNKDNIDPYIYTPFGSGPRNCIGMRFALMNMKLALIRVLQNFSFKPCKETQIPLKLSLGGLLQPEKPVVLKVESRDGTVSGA

Chain of Peptidyl-prolyl cis-trans isomerase A (P62937 whole entry): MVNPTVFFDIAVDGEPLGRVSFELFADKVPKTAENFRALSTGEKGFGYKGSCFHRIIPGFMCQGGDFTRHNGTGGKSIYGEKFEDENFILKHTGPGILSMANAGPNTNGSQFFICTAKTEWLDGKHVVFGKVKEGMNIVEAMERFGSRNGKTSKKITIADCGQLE
Chain of Peptidyl-prolyl cis-trans isomerase B (P23284 whole entry): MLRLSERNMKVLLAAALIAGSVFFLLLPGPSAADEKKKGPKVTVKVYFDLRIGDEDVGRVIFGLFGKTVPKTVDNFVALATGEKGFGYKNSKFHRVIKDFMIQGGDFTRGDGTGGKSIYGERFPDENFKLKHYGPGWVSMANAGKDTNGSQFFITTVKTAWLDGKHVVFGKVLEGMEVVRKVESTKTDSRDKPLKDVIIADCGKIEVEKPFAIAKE
Chain of Peptidyl-prolyl cis-trans isomerase F, mitochondrial (P30405 whole entry): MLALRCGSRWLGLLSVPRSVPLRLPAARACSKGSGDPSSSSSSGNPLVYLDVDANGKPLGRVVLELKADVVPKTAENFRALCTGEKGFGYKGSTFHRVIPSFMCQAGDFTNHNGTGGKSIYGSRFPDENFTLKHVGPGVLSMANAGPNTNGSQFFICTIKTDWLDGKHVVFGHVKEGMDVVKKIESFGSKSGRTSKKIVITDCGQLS

EC50 [1] [nM]	Kd [2] [nM]	IC50 [3] [nM]	inhibition (INH) [10]	Compound	CC50 [4] [nM]	Kd [5] [nM]	IC50 [6] [nM]	EC50 [7] [nM]	EC50 [8] [nM]	Kd [9] [nM]
28	1.3	1000	–	C/C=C/C[C@@H](C)[C@@H](O)[C@H]1C(=O)N[C@@H](CC)C(=O)N(C)[C@H](C)C(=O)N(C)[C@@H]([C@H](C)CC#N)C(=O)N[C@@H](C(C)C)C(=O)N(C)[C@@H](CC(C)C)C(=O)N[C@@H](C)C(=O)N[C@H](C)C(=O)N(C)[C@@H](CC(C)C)C(=O)N(C)[C@@H](CC(C)C)C(=O)N(C)[C@@H](C(C)C)C(=O)N1C	–	–	–	–	–	–
36	1.7	2800	–	C/C=C/C[C@@H](C)[C@@H](O)[C@H]1C(=O)N[C@@H](CC)C(=O)N(C)[C@H](C)C(=O)N(C)[C@@H]([C@H](C)COC)C(=O)N[C@@H](C(C)C)C(=O)N(C)[C@@H](CC(C)C)C(=O)N[C@@H](C)C(=O)N[C@H](C)C(=O)N(C)[C@@H](CC(C)C)C(=O)N(C)[C@@H](CC(C)C)C(=O)N(C)[C@@H](C(C)C)C(=O)N1C	–	–	–	–	–	–
44	4	–	–	C/C=C/C[C@@H](C)[C@@H](O)[C@H]1C(=O)N[C@@H](CC)C(=O)N(C)[C@H](C)C(=O)N(C)[C@@H]([C@H](C)CN2CCC(F)(F)C2)C(=O)N[C@@H](C(C)C)C(=O)N(C)[C@@H](CC(C)C)C(=O)N[C@@H](C)C(=O)N[C@H](C)C(=O)N(C)[C@@H](CC(C)C)C(=O)N(C)[C@@H](CC(C)C)C(=O)N(C)[C@@H](C(C)C)C(=O)N1C	–	–	–	–	–	–
36	1.1	6400	–	C/C=C/C[C@@H](C)[C@@H](O)[C@H]1C(=O)N[C@@H](CC)C(=O)N(C)[C@H](C)C(=O)N(C)[C@@H]([C@H](C)COCCN2CCOCC2)C(=O)N[C@@H](C(C)C)C(=O)N(C)[C@@H](CC(C)C)C(=O)N[C@@H](C)C(=O)N[C@H](C)C(=O)N(C)[C@@H](CC(C)C)C(=O)N(C)[C@@H](CC(C)C)C(=O)N(C)[C@@H](C(C)C)C(=O)N1C	–	–	–	–	–	–
33	3.1	4300	–	C/C=C/C[C@@H](C)[C@@H](O)[C@H]1C(=O)N[C@@H](CC)C(=O)N(C)[C@H](C)C(=O)N(C)[C@@H]([C@H](C)CN2CCOCC2)C(=O)N[C@@H](C(C)C)C(=O)N(C)[C@@H](CC(C)C)C(=O)N[C@@H](C)C(=O)N[C@H](C)C(=O)N(C)[C@@H](CC(C)C)C(=O)N(C)[C@@H](CC(C)C)C(=O)N(C)[C@@H](C(C)C)C(=O)N1C	–	–	–	–	–	–
29	1.1	–	tde	C/C=C/C[C@@H](C)[C@@H](O)[C@H]1C(=O)N[C@@H](CC)C(=O)N(C)[C@H](C)C(=O)N(C)[C@@H]([C@H](C)CCN2CCOCC2)C(=O)N[C@@H](C(C)C)C(=O)N(C)[C@@H](CC(C)C)C(=O)N[C@@H](C)C(=O)N[C@H](C)C(=O)N(C)[C@@H](CC(C)C)C(=O)N(C)[C@@H](CC(C)C)C(=O)N(C)[C@@H](C(C)C)C(=O)N1C	–	–	–	–	–	–
37	1.9	1800	–	C/C=C/C[C@@H](C)[C@@H](O)[C@H]1C(=O)N[C@@H](CC)C(=O)N(C)[C@H](C)C(=O)N(C)[C@@H]([C@H](C)CN2CCCOCC2)C(=O)N[C@@H](C(C)C)C(=O)N(C)[C@@H](CC(C)C)C(=O)N[C@@H](C)C(=O)N[C@H](C)C(=O)N(C)[C@@H](CC(C)C)C(=O)N(C)[C@@H](CC(C)C)C(=O)N(C)[C@@H](C(C)C)C(=O)N1C	–	–	–	–	–	–
42	2.5	1800	–	C/C=C/C[C@@H](C)[C@@H](O)[C@H]1C(=O)N[C@@H](CC)C(=O)N(C)[C@H](C)C(=O)N(C)[C@@H]([C@H](C)CN2CC3CCC(C2)O3)C(=O)N[C@@H](C(C)C)C(=O)N(C)[C@@H](CC(C)C)C(=O)N[C@@H](C)C(=O)N[C@H](C)C(=O)N(C)[C@@H](CC(C)C)C(=O)N(C)[C@@H](CC(C)C)C(=O)N(C)[C@@H](C(C)C)C(=O)N1C	–	–	–	–	–	–
221	–	–	–	C/C=C/C[C@@H](C)[C@@H](O)[C@H]1C(=O)N[C@@H](CC)C(=O)N(C)C(SCCN(C)C)C(=O)N(C)[C@@H](CC(C)(C)O)C(=O)N[C@@H](C(C)C)C(=O)N(C)[C@@H](CC(C)C)C(=O)N[C@@H](C)C(=O)N[C@H](C)C(=O)N(C)[C@@H](CC(C)C)C(=O)N(C)[C@@H](CC(C)C)C(=O)N(C)[C@@H](C(C)C)C(=O)N1C (single isomer, unassigned) [SCY 635]	–	3.1	4700	263	192	2.9
42	1.8	2000	–	C/C=C/C[C@@H](C)[C@@H](O)[C@H]1C(=O)N[C@@H](CC)C(=O)N(C)[C@H](C)C(=O)N(C)[C@@H]([C@H](C)CN(C)CCOC)C(=O)N[C@@H](C(C)C)C(=O)N(C)[C@@H](CC(C)C)C(=O)N[C@@H](C)C(=O)N[C@H](C)C(=O)N(C)[C@@H](CC(C)C)C(=O)N(C)[C@@H](CC(C)C)C(=O)N(C)[C@@H](C(C)C)C(=O)N1C	–	–	–	–	–	–
29	1.4	–	–	C/C=C/C[C@@H](C)[C@@H](O)[C@H]1C(=O)N[C@@H](CC)C(=O)N(C)[C@H](C)C(=O)N(C)[C@@H]([C@H](C)CN2CCC(C#N)CC2)C(=O)N[C@@H](C(C)C)C(=O)N(C)[C@@H](CC(C)C)C(=O)N[C@@H](C)C(=O)N[C@H](C)C(=O)N(C)[C@@H](CC(C)C)C(=O)N(C)[C@@H](CC(C)C)C(=O)N(C)[C@@H](C(C)C)C(=O)N1C	–	–	–	–	–	–

Compound	EC50 [1] [nM]	Kd [2] [nM]	IC50 [3] [nM]	inhibition (INH) [10]	CC50 [4] [nM]	Kd [5] [nM]	IC50 [6] [nM]	EC50 [7] [nM]	EC50 [8] [nM]	Kd [9] [nM]
C/C=C/C[C@@H](C)[C@@H](O)[C@H]1C(=O)N[C@@H](CC)C(=O)N(C)CC(=O)N(C)[C@@H]([C@@H](C)CC)C(=O)N[C@@H](C(C)C)C(=O)N(C)[C@@H](CC(C)C)C(=O)N[C@@H](C)C(=O)N[C@H](C)C(=O)N(C)[C@@H](CC(C)C)C(=O)N(C)[C@@H](CC(C)C)C(=O)N(C)[C@@H](C(C)C)C(=O)N1C [NIM811]	97	7.5	–	–	13000	4.2	2400	217	210	7.4
